Experimental data from ChEMBL document CHEMBL1828575, “Design, synthesis and antiproliferative activities of biarylolefins based on polyhydroxylated and carbohydrate scaffolds” (Eur J Med Chem, 2011).

Key:
Type in all cases: functional
[1] = system: SK-MEL-5; assay: Antitumor activity against human SK-MEL-5 cells after 48 hrs by SRB assay; conditions: SK-MEL-5, 48 h
In short: (§1)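 NCI60 panel cells grown in RPMI 1640 with 5% FBS and 2 mM L-glutamine, plated at 5000–40,000 cells/well and preincubated 24 h at 37 °C, 5% CO₂. Compound was added from DMSO at five concentrations, 10-fold or 1/2 log dilutions, then incubated 48 h.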

[2] = system: MDA-MB-468; assay: Antitumor activity against human MDA-MB-468 cells after 48 hrs by SRB assay; conditions: MDA-MB-468, 48 h
In short: (§2)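 NCI60 panel in RPMI 1640 with 5% FBS and 2 mM L-glutamine. Cells were plated at 5000–40,000/well by doubling time, held 24 h, then time-zero plates were TCA-fixed. Five concentrations (10-fold or half-log dilutions of DMSO stocks) were applied for 48 h at 37 °C, 5% CO2. Cells were fixed with cold TCA (10% final adherent, 16% suspension) and stained with 0.4% SRB. Bound dye was dissolved in 10 mM Tris and read at 515 nm. GI50, TGI and LC50 were calculated per line.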

[3] = system: OVCAR-8; assay: Antitumor activity against human OVCAR8 cells after 48 hrs by SRB assay; conditions: OVCAR-8, 48 h; in short: as §2
[4] = system: M14; assay: Cytotoxicity against human M14 cells assessed as cellular growth at 10 uM after 48 hrs by SRB assay
In short: (§3)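 NCI60 single-dose screen of cells in RPMI 1640 with 5% FBS and 2 mM L-glutamine, preincubated 24 h at 37 °C, 5% CO₂. Cells were then exposed 48 h to compound added from DMSO stock. TCA-fixed, stained with 0.4% SRB in 1% acetic acid, dye solubilised in 10 mM Tris base and read at 515 nm. Growth is given as percent of untreated control.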

[5] = system: COLO 205; assay: Cytotoxicity against human COLO205 cells assessed as cellular growth at 10 uM after 48 hrs by SRB assay; in short: as §3
[6] = system: BT-549; assay: Cytotoxicity against human BT549 cells assessed as cellular growth at 10 uM after 48 hrs by SRB assay; in short: as §3
[7] = system: ACHN; assay: Antitumor activity against human ACHN cells after 48 hrs by SRB assay; in short: as §2
[8] = system: HCT-15; assay: Cytotoxicity against human HCT15 cells assessed as cellular growth at 10 uM after 48 hrs by SRB assay; in short: as §3
[9] = system: K562; assay: Antitumor activity against human K562 cells after 48 hrs by SRB assay; conditions: K562, 48 h; in short: as §2
[10] = system: DU-145; assay: Antitumor activity against human DU145 cells after 48 hrs by SRB assay; conditions: DU-145, 48 h; in short: as §2
[11] = system: HCT-116; assay: Antitumor activity against human HCT116 cells after 48 hrs by SRB assay; conditions: HCT-116, 48 h; in short: as §2
[12] = system: EKVX; assay: Cytotoxicity against human EKVX cells assessed as cellular growth at 10 uM after 48 hrs by SRB assay; in short: as §3
[13] = system: UACC-257; assay: Antitumor activity against human UACC257 cells after 48 hrs by SRB assay; conditions: UACC-257, 48 h; in short: as §1
[14] = system: NCI-H522; assay: Cytotoxicity against human NCI-H522 cells assessed as cellular growth at 10 uM after 48 hrs by SRB assay
In short: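 NCI-60 panel lines grown in RPMI 1640 with 5% FBS and 2 mM L-glutamine. Plated at 5000–40,000 cells/well and preincubated 24 h at 37 °C, 5% CO₂, with time-zero plates fixed in TCA. Compounds, dissolved in DMSO and diluted in medium, were applied for 48 h. Cells were TCA-fixed (10% final for adherent, 16% for suspension) and stained with 0.4% SRB in 1% acetic acid. Dye was solubilised in 10 mM Tris base and read at 515 nm; growth was expressed as a percentage of untreated control.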

[15] = system: SK-MEL-2; assay: Antitumor activity against human SK-MEL-2 cells after 48 hrs by SRB assay; conditions: SK-MEL-2, 48 h; in short: as §1
[16] = system: HT-29; assay: Cytotoxicity against human HT-29 cells assessed as cellular growth at 10 uM after 48 hrs by SRB assay; in short: as §3
[17] = system: K562; assay: Cytotoxicity against human K562 cells assessed as cellular growth at 10 uM after 48 hrs by SRB assay; in short: as §3
[18] = system: U-251; assay: Antitumor activity against human U251 cells after 48 hrs by SRB assay; conditions: U-251, 48 h; in short: as §1
[19] = system: RPMI-8226; assay: Antitumor activity against human RPMI8226 cells after 48 hrs by SRB assay; conditions: RPMI-8226, 48 h; in short: as §2
[20] = system: PC-3; assay: Antitumor activity against human PC3 cells after 48 hrs by SRB assay; conditions: PC-3, 48 h; in short: as §2
[21] = system: A549; assay: Antitumor activity against human A549 cells after 48 hrs by SRB assay; conditions: A549, 48 h; in short: as §2
[22] = system: LOX IMVI; assay: Antitumor activity against human LOXIMVI cells after 48 hrs by SRB assay; in short: as §2
[23] = read-out: LC50 (the source's name)
[24] = read-out: pLC50 (the source's name) (converted)

COc1ccc(/C(=C2\O[C@@H]([C@H]3COC(C)(C)O3)[C@H]3OC(C)(C)O[C@@H]23)c2cc(OC)c(OC)c(OC)c2)cc1O
GI50 [1]: 4.07 µM | LC50 [1]: 51.4 µM | TGI [1]: 15.4 µM | GI50 ([2]; read-out: GI50): 17.8 µM | CC50 [2, 23]: > 100 µM | TGI ([2]; read-out: TGI): 63.6 µM | GI50 ([2]; read-out: pGI50 (converted)): 25.7 µM | CC50 [2, 24]: > 100 µM | TGI ([2]; read-out: pTGI (converted)): 63.1 µM | GI50 ([3]; read-out: GI50): 6.56 µM | CC50 [3, 23]: > 100 µM | TGI ([3]; read-out: TGI): > 100 µM | GI50 ([3]; read-out: pGI50 (converted)): 8.51 µM | CC50 [3, 24]: > 100 µM | TGI ([3]; read-out: pTGI): > 100 µM | Activity [4]: 19.53% | Activity [5]: 120.67% | Activity [6]: 67.52% | GI50 ([7]; read-out: GI50): 15.4 µM | CC50 [7, 23]: > 100 µM | TGI ([7]; read-out: TGI): > 100 µM | GI50 ([7]; read-out: pGI50 (converted)): 15.5 µM | CC50 [7, 24]: > 100 µM | TGI ([7]; read-out: pTGI): > 100 µM | Activity [8]: 32.51% | GI50 ([9]; read-out: GI50): 6.28 µM | CC50 [9, 23]: > 100 µM | TGI ([9]; read-out: TGI): > 100 µM | GI50 ([9]; read-out: pGI50 (converted)): 6.31 µM | CC50 [9, 24]: > 100 µM | TGI ([9]; read-out: pTGI): > 100 µM | GI50 ([10]; read-out: GI50): 3.93 µM | CC50 [10, 23]: > 100 µM | TGI ([10]; read-out: TGI): > 100 µM | GI50 ([10]; read-out: pGI50 (converted)): 3.89 µM | CC50 [10, 24]: > 100 µM | TGI ([10]; read-out: pTGI (converted)): > 100 µM | GI50 [11]: > 100 µM | LC50 (concentration giving 50% net cell kill) [11]: > 100 µM | TGI [11]: > 100 µM | Activity [12]: 100.52% | GI50 ([13]; read-out: GI50): 39.4 µM | CC50 [13, 23]: > 100 µM | TGI ([13]; read-out: TGI): > 100 µM | GI50 ([13]; read-out: pGI50 (converted)): 39.8 µM | CC50 [13, 24]: > 100 µM | TGI ([13]; read-out: pTGI (converted)): > 100 µM | Activity [14]: 51.79% | GI50 [15]: 1.53 µM | TGI [15]: 4.12 µM | CC50 [15, 23]: 24.1 µM | Activity [16]: 113.24% | Activity [17]: 10.18% | GI50 [18]: 3.12 µM | TGI [18]: 11.8 µM | CC50 [18, 23]: > 100 µM | LC50 (concentration killing 50% of starting cells) [19]: > 100 µM | GI50 ([19]; read-out: GI50): 4.82 µM | TGI ([19]; read-out: TGI): 34 µM | GI50 ([19]; read-out: pGI50 (converted)): 4.79 µM | CC50 [19, 24]: > 100 µM | TGI ([19]; read-out: pTGI (converted)): 33.9 µM | CC50 [20, 23]: > 100 µM | TGI ([20]; read-out: TGI): > 100 µM | GI50 ([20]; read-out: pGI50 (converted)): 4.17 µM | CC50 [20, 24]: > 100 µM | TGI ([20]; read-out: pTGI): > 100 µM | GI50 ([21]; read-out: GI50): 22.7 µM | CC50 [21, 23]: > 100 µM | TGI ([21]; read-out: TGI): > 100 µM | GI50 ([21]; read-out: pGI50 (converted)): 22.9 µM | CC50 [21, 24]: > 100 µM | TGI ([21]; read-out: pTGI (converted)): > 100 µM | GI50 [22]: 3.39 µM | TGI [22]: 19.8 µM | CC50 [22, 23]: > 100 µM
